Test results as given in ChEMBL document CHEMBL2401696, “Stereoselective synthesis and anti-proliferative effects on prostate cancer evaluation of 5-substituted-3,4-diphenylfuran-2-ones” (Eur J Med Chem, 2013).
pIC50: −log10 of the molar value. Activity calls are given as the source filed them. The rule behind the calls is not given here.

What was measured:
PC-3 [1] = assay: Antiproliferative activity against human PC3 cells expressing PCDNA after 72 hrs by MTT assay; type: functional, cell-based; conditions: PC-3, 72 h
Procedure, shortened: (§1)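 Cells (PC3 and its PCDNA- and SKP2-transfected lines, DU145) grown in RPMI 1640 with 10% FBS; G418 added for transfected lines. Exponential cells seeded 1 × 10⁴/well, 24 h at 37 °C, then fresh medium with compounds at several concentrations for 72 h. MTT 1–3 h at 37 °C, dissolved in 4% HCl/96% isopropanol, absorbance 570 nm. Triplicate per concentration; IC50 from dose–response curves.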

PC-3 [2] = assay: Antiproliferative activity against human PC3 cells expressing SKP2 after 72 hrs by MTT assay; type: functional, cell-based; conditions: PC-3, 72 h; procedure, shortened: as §1
[3] = biological target: T1, Prostaglandin G/H synthase 1 (Ovis aries) (UniProt P05979); assay: Inhibition of ovine COX-1 assessed as using arachidonic acid as substrate at 10 uM preincubated for 5 mins prior to substrate addition […] by enzyme immunoassay relative to control
T1 sequence (whole entry): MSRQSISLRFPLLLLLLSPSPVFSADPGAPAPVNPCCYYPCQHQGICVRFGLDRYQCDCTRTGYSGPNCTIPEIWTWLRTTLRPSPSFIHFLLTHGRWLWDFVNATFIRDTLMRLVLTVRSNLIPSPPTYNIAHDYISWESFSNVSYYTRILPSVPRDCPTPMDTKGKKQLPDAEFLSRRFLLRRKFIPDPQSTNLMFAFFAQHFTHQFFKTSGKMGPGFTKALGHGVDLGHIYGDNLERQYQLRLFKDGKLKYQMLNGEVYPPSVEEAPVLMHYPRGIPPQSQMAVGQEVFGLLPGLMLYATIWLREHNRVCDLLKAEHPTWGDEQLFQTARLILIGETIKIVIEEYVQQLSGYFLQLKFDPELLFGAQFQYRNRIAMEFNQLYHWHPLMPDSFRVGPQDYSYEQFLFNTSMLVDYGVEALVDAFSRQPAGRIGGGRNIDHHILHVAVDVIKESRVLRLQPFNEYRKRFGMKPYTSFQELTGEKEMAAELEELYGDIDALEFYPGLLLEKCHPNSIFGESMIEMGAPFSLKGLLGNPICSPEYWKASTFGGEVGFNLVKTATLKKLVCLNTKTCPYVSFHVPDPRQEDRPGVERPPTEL

[4] = biological target: T2, Prostaglandin G/H synthase 2 (Ovis aries) (UniProt P79208); assay: Inhibition of ovine COX-2 assessed as using arachidonic acid as substrate at 10 uM preincubated for 5 mins prior to substrate addition measured after 2 hrs by enzyme immunoassay relative to control; conditions: in the assay text read “after 2 mins” for “after 2 hrs”
T2 sequence (whole entry): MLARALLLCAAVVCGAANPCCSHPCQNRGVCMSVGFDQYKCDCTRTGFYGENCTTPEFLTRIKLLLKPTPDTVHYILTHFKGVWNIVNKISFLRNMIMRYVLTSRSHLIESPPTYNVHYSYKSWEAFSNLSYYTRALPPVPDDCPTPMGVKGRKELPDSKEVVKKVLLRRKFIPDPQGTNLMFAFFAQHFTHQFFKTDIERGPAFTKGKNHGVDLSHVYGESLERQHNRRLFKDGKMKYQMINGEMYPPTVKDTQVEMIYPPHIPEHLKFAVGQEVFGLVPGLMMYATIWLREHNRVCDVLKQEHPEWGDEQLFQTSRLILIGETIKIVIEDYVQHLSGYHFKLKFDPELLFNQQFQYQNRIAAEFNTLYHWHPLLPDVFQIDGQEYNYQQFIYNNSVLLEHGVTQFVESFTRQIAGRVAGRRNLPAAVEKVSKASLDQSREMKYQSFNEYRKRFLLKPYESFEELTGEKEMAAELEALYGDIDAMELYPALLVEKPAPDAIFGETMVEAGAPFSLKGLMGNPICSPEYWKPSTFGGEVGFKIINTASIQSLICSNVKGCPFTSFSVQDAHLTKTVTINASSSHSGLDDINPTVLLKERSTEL
Procedure, shortened: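 Ovine COX-1 or COX-2 with heme in 0.1 M Tris-HCl pH 8.0, 5 mM EDTA, 2 mM phenol; compound (0.001–100 µM final, DMSO stocks) preincubated 5 min at 37 °C, then arachidonic acid added, stopped with 1 M HCl after 2 min. PGF2α (SnCl2 reduction) quantified by competitive EIA at 412 nm; % inhibition vs controls; mean of two determinations.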

PC-3 [5] = assay: Antiproliferative activity against human PC3 cells after 72 hrs by MTT assay; type: functional, cell-based; conditions: PC-3, 72 h; procedure, shortened: as §1
DU-145 = assay: Antiproliferative activity against human DU145 cells after 72 hrs by MTT assay; type: functional, cell-based; conditions: DU-145, 72 h; procedure, shortened: as §1

Row | Structure (SMILES) | pIC50 (PC-3 [1]) | pIC50 (PC-3 [2]) | inhibition [3] | inhibition [4] | pIC50 (PC-3 [5]) | pIC50 (DU-145)
1 | CS(=O)(=O)c1ccc(C2=C(c3ccccc3)C(=O)O/C2=C\c2ccco2)cc1 | < 4.00 | < 4.00 | inactive | inactive |  | 
2 | COC1(C)OC(=O)C(c2ccccc2)=C1c1ccc(S(C)(=O)=O)cc1 (configuration not stated) | 4.43 | 4.69 |  |  | < 4.30 | < 4.30
3 | CS(=O)(=O)c1ccc(C2=C(c3ccccc3)C(=O)OC2)cc1 [ROFECOXIB] | < 4.30 | < 4.30 |  |  | 3.70 | 3.70
4 | CS(=O)(=O)c1ccc(C2=C(c3ccc(F)cc3)C(=O)O/C2=C\c2ccccc2)cc1 | < 4.30 | < 4.30 |  |  |  | 
5 | CS(=O)(=O)c1ccc(C2=C(c3ccc(F)cc3)C(=O)O/C2=C\c2cccc([N+](=O)[O-])c2)cc1 | < 4.30 | < 4.30 | inactive | inactive |  | 
6 | CC(C)=C1OC(=O)C(c2ccccc2)=C1c1ccc(S(C)(=O)=O)cc1 | < 4.30 | < 4.30 |  |  |  | 
7 | CS(=O)(=O)c1ccc(C2=C(c3ccc(F)cc3)C(=O)O/C2=C\c2ccco2)cc1 | < 4.30 | < 4.30 |  |  |  | 
8 | CS(=O)(=O)c1ccc(C2=C(c3ccccc3)C(=O)O/C2=C\c2cccc([N+](=O)[O-])c2)cc1 | < 4.05 | < 4.00 | inactive | inactive |  | 
9 | COc1cc(/C=C2\OC(=O)C(c3ccccc3Cl)=C2c2ccc(S(C)(=O)=O)cc2)cc(OC)c1OC | < 4.30 | < 4.30 |  |  |  | 
10 | CS(=O)(=O)c1ccc(C2=C(c3ccccc3Cl)C(=O)O/C2=C\c2ccc(F)cc2)cc1 | < 4.30 | < 4.30 |  |  |  | 
11 | CN(C)c1ccc(/C=C2\OC(=O)C(c3ccccc3)=C2c2ccc(S(C)(=O)=O)cc2)cc1 | < 4.30 | < 4.30 |  |  |  | 
12 | CS(=O)(=O)c1ccc(C2=C(c3ccc(F)cc3)C(=O)O/C2=C\c2ccc(Cl)cc2)cc1 | < 4.30 | < 4.30 |  | inactive |  | 
13 | CS(=O)(=O)c1ccc(C2=C(c3ccccc3Cl)C(=O)O/C2=C\c2cccc3ccccc23)cc1 | < 4.30 | < 4.30 |  |  |  | 
14 | CN(C)c1ccc(/C=C2\OC(=O)C(c3ccccc3Cl)=C2c2ccc(S(C)(=O)=O)cc2)cc1 | < 4.30 | 4.52 |  | 4.49% | < 4.30 | < 4.30
15 | CC(C)=CCC/C(C)=C\C=C1/OC(=O)C(c2ccccc2)=C1c1ccc(S(C)(=O)=O)cc1 | < 4.30 | < 4.30 |  |  |  | 
16 | CS(=O)(=O)c1ccc(C2=C(c3ccccc3)C(=O)O/C2=C\c2ccccc2)cc1 | < 4.05 | < 4.05 |  |  |  | 
17 | CS(=O)(=O)c1ccc(C2=C(c3ccccc3)C(=O)O/C2=C\c2ccc(Cl)cc2)cc1 | < 4.30 | < 4.30 | 14.6% | inactive |  | 
18 | CS(=O)(=O)c1ccc(C2=C(c3ccc(F)cc3)C(=O)O/C2=C\c2ccc(O)cc2)cc1 | 4.59 | 4.59 |  | 19.5% | < 4.30 | < 4.30

Row | Structure (SMILES) | pIC50 (PC-3 [1]) | pIC50 (PC-3 [2]) | inhibition [3] | inhibition [4] | pIC50 (PC-3 [5]) | pIC50 (DU-145)
19 | CS(=O)(=O)c1ccc(C2=C(c3ccccc3)C(=O)O/C2=C\c2ccc(O)cc2)cc1 | 4.59 | < 4.30 |  | 14.4% | < 4.30 | < 4.30
20 | CS(=O)(=O)c1ccc(C2=C(c3ccccc3Cl)C(=O)O/C2=C\c2ccc(Br)cc2)cc1 | < 4.30 | < 4.30 |  |  |  | 
21 | CS(=O)(=O)c1ccc(C2=C(c3ccccc3Cl)C(=O)O/C2=C\c2ccccc2Cl)cc1 | < 4.30 | < 4.30 |  |  |  | 
22 | CS(=O)(=O)c1ccc(C2=C(c3ccc(F)cc3)C(=O)O/C2=C\c2ccccc2Cl)cc1 | < 4.30 | < 4.30 |  |  |  | 
23 | COc1cc(/C=C2\OC(=O)C(c3ccccc3Cl)=C2c2ccc(S(C)(=O)=O)cc2)ccc1O | < 4.30 | 4.60 |  | 14.9% | < 4.30 | < 4.30
24 | CS(=O)(=O)c1ccc(C2=C(c3ccc(F)cc3)C(=O)O/C2=C\c2ccc3c(c2)OCO3)cc1 | < 4.30 | < 4.30 |  |  |  | 
25 | CS(=O)(=O)c1ccc(C2=C(c3ccccc3Cl)C(=O)O/C2=C\c2ccc3c(c2)OCO3)cc1 | < 4.30 | < 4.30 |  |  |  | 
26 | CC(C)=C1OC(=O)C(c2ccc(F)cc2)=C1c1ccc(S(C)(=O)=O)cc1 | < 4.30 | < 4.30 |  |  |  | 
27 | COc1cc(/C=C2\OC(=O)C(c3ccccc3)=C2c2ccc(S(C)(=O)=O)cc2)ccc1O | < 3.90 | 4.59 |  | 36.6% | < 4.30 | < 4.30
28 | COc1cc(/C=C2\OC(=O)C(c3ccccc3)=C2c2ccc(S(C)(=O)=O)cc2)cc(OC)c1OC | < 4.05 | < 4.00 |  |  |  | 
29 | O=c1[nH]cc(F)c(=O)[nH]1 [FLUOROURACIL] | 4.50 |  |  |  |  | 
30 | CS(=O)(=O)c1ccc(C2=C(c3ccc(F)cc3)C(=O)O/C2=C\c2ccc(Br)cc2)cc1 | < 4.30 | < 4.30 |  |  |  | 
31 | CS(=O)(=O)c1ccc(C2=C(c3ccc(F)cc3)C(=O)O/C2=C\c2ccc(F)cc2)cc1 | < 4.30 | < 4.30 |  |  |  | 
32 | CS(=O)(=O)c1ccc(C2=C(c3ccccc3Cl)C(=O)OC2)cc1 | < 4.30 | < 4.30 | inactive | 7.97% |  | 
33 | CS(=O)(=O)c1ccc(C2=C(c3ccc(F)cc3)C(=O)O/C2=C\c2cccc3ccccc23)cc1 | 4.70 | 4.60 |  | inactive | < 4.30 | < 4.30
34 | CS(=O)(=O)c1ccc(C2=C(c3ccccc3)C(=O)O/C2=C\c2ccc(Br)cc2)cc1 | 4.60 | < 4.30 |  | inactive | < 4.30 | < 4.30
35 | CS(=O)(=O)c1ccc(C2=C(c3ccccc3)C(=O)O/C2=C\c2cccc3ccccc23)cc1 | < 4.30 | < 4.30 |  |  |  | 
36 | CS(=O)(=O)c1ccc(C2=C(c3ccccc3Cl)C(=O)O/C2=C\c2ccco2)cc1 | < 4.30 | < 4.30 |  |  |  | 
